Columns and labels:
Conditions in all cases: in vivo
[1] = Drug excretion in mouse B16-F0 cells bearing C57BL/6 mouse urine at 0.74 to 0.92 MBq, iv after 72 hrs; assay type: ADME, organism-based
Method in brief: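 Urine was collected from two B16-F0 tumour-bearing C57BL6 mice for up to 72 h after iv tail-vein injection of the [¹²⁵I]-labelled compound (0.1 µmol). Samples were counted to give cumulative urinary excretion as %ID.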

[2] = Biodistribution in tumor of C57BL/6 mouse bearing mouse B16-F0 cells at 0.74 to 0.92 MBq, iv after 3 hrs; assay type: ADME, organism-based, Neoplasm
Method in brief: (§1)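 [¹²⁵I]-labelled compound given iv by tail vein (0.1 µmol per mouse) to male C57BL6 mice bearing s.c. B16-F0 flank tumours (5 × 10⁵ cells in PBS). Two mice per time point were killed by CO₂, frozen in liquid nitrogen and cut into 40 µm cryosections, eight slices per mouse. Slice radioactivity was read on a multiwire proportional counter, converted to kBq/g and reported as %ID/g.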

[3] = Biodistribution in tumor of C57BL/6 mouse bearing mouse B16-F0 cells at 0.74 to 0.92 MBq, iv after 6 hrs; assay type: ADME, organism-based, Neoplasm; method in brief: as §1
[4] = Ratio of drug level in tumor to liver of C57BL/6 mouse bearing mouse B16-F0 cells at 0.74 to 0.92 MBq, iv after 1 hr; assay type: ADME, organism-based
Method in brief: (§2)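 Tumour and organ radioactive concentrations came from whole-body cryosection counting (40 µm slices, eight per mouse, two mice per time) after tail-vein injection of the [¹²⁵I]-labelled compound (0.1 µmol) into male C57BL6 mice bearing s.c. B16-F0 melanoma. Each value is the ratio of the tumour concentration to the organ concentration.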

[5] = Ratio of drug level in tumor to liver of C57BL/6 mouse bearing mouse B16-F0 cells at 0.74 to 0.92 MBq, iv after 3 hrs; assay type: ADME, organism-based; method in brief: as §2
[6] = Ratio of drug level in tumor to liver of C57BL/6 mouse bearing mouse B16-F0 cells at 0.74 to 0.92 MBq, iv after 6 hrs; assay type: ADME, organism-based; method in brief: as §2
[7] = Ratio of drug level in tumor to liver of C57BL/6 mouse bearing mouse B16-F0 cells at 0.74 to 0.92 MBq, iv after 24 hrs; assay type: ADME, organism-based; method in brief: as §2
[8] = Ratio of drug level in tumor to lung of C57BL/6 mouse bearing mouse B16-F0 cells at 0.74 to 0.92 MBq, iv after 24 hrs; assay type: ADME, organism-based; method in brief: as §2
[9] = Ratio of drug level in tumor to brain of C57BL/6 mouse bearing mouse B16-F0 cells at 0.74 to 0.92 MBq, iv after 1 hr; assay type: ADME, organism-based; method in brief: as §2
[10] = Ratio of drug level in tumor to brain of C57BL/6 mouse bearing mouse B16-F0 cells at 0.74 to 0.92 MBq, iv after 6 hrs; assay type: ADME, organism-based; method in brief: as §2
Brain = experiment: Biodistribution in brain of C57BL/6 mouse bearing mouse B16-F0 cells at 0.74 to 0.92 MBq, iv after 6 hrs; assay type: ADME, organism-based
Method in brief: (§3)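 Male C57BL6 mice with s.c. left-flank B16-F0 melanoma (5 × 10⁵ cells in PBS). Two mice per time point frozen in liquid nitrogen after CO₂ sacrifice. Eight 40 µm whole-body cryosections per mouse read by multiwire proportional counter. cpm/mm² converted to kBq/g and expressed as %ID/g.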

[11] = Biodistribution in intestinal content of C57BL/6 mouse bearing mouse B16-F0 cells at 0.74 to 0.92 MBq, iv after 6 hrs; assay type: ADME, organism-based; method in brief: as §3
[12] = Biodistribution in Stomach content of C57BL/6 mouse bearing mouse B16-F0 cells at 0.74 to 0.92 MBq, iv after 3 hrs; assay type: ADME, organism-based; method in brief: as §3
[13] = Biodistribution in Stomach content of C57BL/6 mouse bearing mouse B16-F0 cells at 0.74 to 0.92 MBq, iv after 24 hrs; assay type: ADME, organism-based; method in brief: as §3
Liver [14] = experiment: Biodistribution in liver of C57BL/6 mouse bearing mouse B16-F0 cells at 0.74 to 0.92 MBq, iv after 3 hrs; assay type: ADME, organism-based; method in brief: as §3
Liver [15] = experiment: Biodistribution in liver of C57BL/6 mouse bearing mouse B16-F0 cells at 0.74 to 0.92 MBq, iv after 6 hrs; assay type: ADME, organism-based; method in brief: as §3
Liver [16] = experiment: Biodistribution in liver of C57BL/6 mouse bearing mouse B16-F0 cells at 0.74 to 0.92 MBq, iv after 24 hrs; assay type: ADME, organism-based; method in brief: as §3
Pancreas [17] = experiment: Biodistribution in pancreas of C57BL/6 mouse bearing mouse B16-F0 cells at 0.74 to 0.92 MBq, iv after 3 hrs; assay type: ADME, organism-based; method in brief: as §3
Pancreas [18] = experiment: Biodistribution in pancreas of C57BL/6 mouse bearing mouse B16-F0 cells at 0.74 to 0.92 MBq, iv after 6 hrs; assay type: ADME, organism-based; method in brief: as §3
Lung = experiment: Biodistribution in lung of C57BL/6 mouse bearing mouse B16-F0 cells at 0.74 to 0.92 MBq, iv after 24 hrs; assay type: ADME, organism-based; method in brief: as §3
Spleen [19] = experiment: Biodistribution in spleen of C57BL/6 mouse bearing mouse B16-F0 cells at 0.74 to 0.92 MBq, iv after 24 hrs; assay type: ADME, organism-based; method in brief: as §1
Kidney [20] = experiment: Biodistribution in kidney of C57BL/6 mouse bearing mouse B16-F0 cells at 0.74 to 0.92 MBq, iv after 3 hrs; assay type: ADME, organism-based; method in brief: as §3
Kidney [21] = experiment: Biodistribution in kidney of C57BL/6 mouse bearing mouse B16-F0 cells at 0.74 to 0.92 MBq, iv after 24 hrs; assay type: ADME, organism-based; method in brief: as §3
Blood [22] = experiment: Biodistribution in blood of C57BL/6 mouse bearing mouse B16-F0 cells at 0.74 to 0.92 MBq, iv after 1 hr; assay type: ADME, organism-based; method in brief: as §3
Blood [23] = experiment: Biodistribution in blood of C57BL/6 mouse bearing mouse B16-F0 cells at 0.74 to 0.92 MBq, iv after 6 hrs; assay type: ADME, organism-based; method in brief: as §3
Thyroid gland [24] = experiment: Biodistribution in thyroid of C57BL/6 mouse bearing mouse B16-F0 cells at 0.74 to 0.92 MBq, iv after 3 hrs; assay type: ADME, organism-based; method in brief: as §1
Thyroid gland [25] = experiment: Biodistribution in thyroid of C57BL/6 mouse bearing mouse B16-F0 cells at 0.74 to 0.92 MBq, iv after 72 hrs; assay type: ADME, organism-based; method in brief: as §1
[26] = Biodistribution in uvea of C57BL/6 mouse bearing mouse B16-F0 cells at 0.74 to 0.92 MBq, iv after 24 hrs; assay type: ADME, organism-based, Uveal tract; method in brief: as §1
[27] = Biodistribution in gall bladder of C57BL/6 mouse bearing mouse B16-F0 cells at 0.74 to 0.92 MBq, iv after 3 hrs; assay type: ADME, organism-based; method in brief: as §3
[28] = Biodistribution in gall bladder of C57BL/6 mouse bearing mouse B16-F0 cells at 0.74 to 0.92 MBq, iv after 6 hrs; assay type: ADME, organism-based; method in brief: as §3
[29] = Biodistribution in Stomach content of C57BL/6 mouse bearing mouse B16-F0 cells at 0.74 to 0.92 MBq, iv after 72 hrs; assay type: ADME, organism-based; method in brief: as §3
Thyroid gland [30] = experiment: Biodistribution in thyroid of C57BL/6 mouse bearing mouse B16-F0 cells at 0.74 to 0.92 MBq, iv after 1 hr; assay type: ADME, organism-based; method in brief: as §1
[31] = Ratio of drug level in tumor to liver of C57BL/6 mouse bearing mouse B16-F0 cells at 0.74 to 0.92 MBq, iv after 72 hrs; assay type: ADME, organism-based; method in brief: as §2
Spleen [32] = experiment: Biodistribution in spleen of C57BL/6 mouse bearing mouse B16-F0 cells at 0.74 to 0.92 MBq, iv after 72 hrs; assay type: ADME, organism-based; method in brief: as §1

| SMILES | Activity [1] | Drug uptake [2] | Drug uptake [3] | Ratio [4] | Ratio [5] | Ratio [6] | Ratio [7] | Ratio [8] | Ratio [9] | Drug uptake [11] | Drug uptake [12] | Drug uptake [13] | Drug uptake (Liver [14]) | Drug uptake (Liver [15]) | Drug uptake (Liver [16]) | Drug uptake (Kidney [20]) | Drug uptake (Blood [22]) | Drug uptake (Blood [23]) | Drug uptake (Thyroid gland [24]) | Drug uptake [26] | other results |
| --- | --- | --- | --- | --- | --- | --- | --- | --- | --- | --- | --- | --- | --- | --- | --- | --- | --- | --- | --- | --- | --- |
| CCN(CC)CCNC(=O)c1c[nH]c2ccc([125I])cc2c1=O.Cl.Cl | 23.8% | 4.1 % ID/g | 5.8 % ID/g | 0.91 | 2.2 | 18.16 | 39.14 | 68.5 | 67 | 61.06 % ID/g | 9.93 % ID/g | 0.13 % ID/g | 1.84 % ID/g | 0.32 % ID/g | 0.07 % ID/g | 0.8 % ID/g | 0.42 % ID/g | 0.17 % ID/g | 4.33 % ID/g | 3.5 % ID/g | Ratio [10]: 72.6; Drug uptake (Brain): 0.08 % ID/g; Drug uptake (Pancreas [17]): 0.96 % ID/g; Drug uptake (Pancreas [18]): 1.08 % ID/g; Drug uptake (Lung): 0.04 % ID/g; Drug uptake (Spleen [19]): 0.15 % ID/g; Drug uptake (Kidney [21]): 0.03 % ID/g; Drug uptake (Thyroid gland [25]): 9.83 % ID/g |
| CCN(CC)CCNC(=O)c1ccc2cncc([125I])c2n1.Cl.Cl | 68.9% | 13.9 % ID/g | 11.4 % ID/g | 5.92 | 6.1 | 7.69 | – | – | 27.14 | 43.48 % ID/g | 9.76 % ID/g | 0.62 % ID/g | 2.27 % ID/g | 1.49 % ID/g | – | 1.51 % ID/g | 2.21 % ID/g | 1.36 % ID/g | 41.44 % ID/g | 10 % ID/g | Drug uptake [27]: 41.51 % ID/g; Drug uptake [28]: 28.67 % ID/g; Drug uptake [29]: 2.13 % ID/g; Drug uptake (Thyroid gland [30]): 20.16 % ID/g |
| CCN(CC)CCNC(=O)c1ccc2cc([125I])ccc2n1.Cl.Cl | 80.7% | 25.4 % ID/g | 17.2 % ID/g | 1.8 | 2.85 | 2.42 | 5.39 | 22.89 | 10.02 | 23.36 % ID/g | 34.72 % ID/g | 2.33 % ID/g | 8.89 % ID/g | 7.11 % ID/g | 2.25 % ID/g | 12.59 % ID/g | 7.01 % ID/g | 5.91 % ID/g | – | 22.27 % ID/g | Ratio [31]: 7.26; Ratio [10]: 46.51; Drug uptake (Brain): 0.37 % ID/g; Drug uptake (Pancreas [17]): 6.17 % ID/g; Drug uptake (Lung): 0.53 % ID/g; Drug uptake (Spleen [19]): 2.66 % ID/g; Drug uptake (Spleen [32]): 1.85 % ID/g; Drug uptake (Kidney [21]): 0.34 % ID/g |
| CCN(CC)CCNC(=O)c1cc2c([125I])cccc2cn1.Cl.Cl | 49.9% | 7.1 % ID/g | 7.9 % ID/g | 1.88 | 3.52 | 5.14 | 16.4 | – | 24.23 | 29.16 % ID/g | 19.05 % ID/g | 0.75 % ID/g | 2.02 % ID/g | 1.54 % ID/g | 0.43 % ID/g | 2.66 % ID/g | 2.15 % ID/g | 2.17 % ID/g | 35.71 % ID/g | 14.55 % ID/g | Drug uptake (Spleen [32]): 1.62 % ID/g; Drug uptake (Thyroid gland [30]): 16.88 % ID/g; Drug uptake (Thyroid gland [25]): 132.79 % ID/g |
| CCN(CC)CCNC(=O)c1cnc2cc([125I])ccc2n1.Cl.Cl | 70.2% | 27.7 % ID/g | 40.7 % ID/g | 1.29 | 3.12 | 5.4 | 14.54 | – | 7.26 | – | 20.33 % ID/g | – | 8.87 % ID/g | 7.53 % ID/g | 1.49 % ID/g | 9.3 % ID/g | 3.45 % ID/g | 3.09 % ID/g | 39.76 % ID/g | 32.44 % ID/g | Drug uptake [28]: 33.38 % ID/g; Drug uptake [29]: 2.23 % ID/g |

From ChEMBL document CHEMBL1150393, “Evaluation of radiolabeled (hetero)aromatic analogues of N-(2-diethylaminoethyl)-4-iodobenzamide for imaging and targeted radionuclide therapy of melanoma” (J Med Chem, 2008)
